Screens: PubChem BioAssay, several laboratories
Most compounds without a hit are left out; they make up all but 4.1% or so of the library.
KCNK3 inh = human KCNK3 channel inhibitors, primary screen, CHO cells, FluxOR thallium flux, B-score; Potassium channel subfamily K member 3 (Homo sapiens), O14649; B-score at 10 µM; AID 602410, 2012; FluxOR fluorescence; hits give low values; 0.84% of 340,000 active;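 active = B-score under library mean minus 4 SD, starting fluorescence ratio at most library mean plus 5 SD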;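 note: more negative B-score means stronger inhibition of thallium flux through KCNK3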
KCNQ1 block = inhibitors of human KCNQ1 channel, primary screen, cell-based, thallium flux, high-throughput; Potassium voltage-gated channel subfamily KQT member 1 (Homo sapiens), P51787; CHO-K1 KCNQ1, FluxOR thallium flux fluorescence; hits give high values; B-score at 10 µM; 1.3% of 310,000 active; AID 2642, 2010;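 active = compounds whose thallium flux B-score, printed positive for inhibition, exceeds three library SD while starting fluorescence stays within three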;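 note: channel opened by potassium depolarization with thallium stimulus after 20 min compound exposure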
Target sequence (P51787 whole entry, looked up): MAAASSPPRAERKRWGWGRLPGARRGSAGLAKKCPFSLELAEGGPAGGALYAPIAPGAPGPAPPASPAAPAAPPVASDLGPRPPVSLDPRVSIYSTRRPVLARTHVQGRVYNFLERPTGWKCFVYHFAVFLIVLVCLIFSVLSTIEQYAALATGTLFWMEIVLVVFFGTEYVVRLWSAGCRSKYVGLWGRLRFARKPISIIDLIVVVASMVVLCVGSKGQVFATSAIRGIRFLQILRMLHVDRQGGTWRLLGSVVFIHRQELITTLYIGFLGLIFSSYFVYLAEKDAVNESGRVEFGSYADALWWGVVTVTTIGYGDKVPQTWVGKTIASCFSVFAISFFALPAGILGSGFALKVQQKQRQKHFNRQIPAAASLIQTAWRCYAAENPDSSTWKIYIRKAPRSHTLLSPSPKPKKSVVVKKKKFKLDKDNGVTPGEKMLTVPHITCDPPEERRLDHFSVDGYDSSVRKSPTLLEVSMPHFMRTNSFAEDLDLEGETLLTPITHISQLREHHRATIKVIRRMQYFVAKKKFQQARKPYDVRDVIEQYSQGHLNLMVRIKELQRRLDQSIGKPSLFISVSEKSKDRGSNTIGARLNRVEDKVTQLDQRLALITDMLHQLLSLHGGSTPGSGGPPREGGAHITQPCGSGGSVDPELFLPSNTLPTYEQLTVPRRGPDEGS
hERG protect = hERG rescue from dofetilide block, primary screen, cell-based, CHO-hERG, FluxOR thallium flux, dofetilide IC70 | dofetilide IC70 present | Voltage-gated inwardly rectifying potassium channel KCNH2 (Homo sapiens), Q12809 | 0.51% of 310,000 active | activation (rescue from dofetilide block), less the hit threshold, % at 10 µM;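 active = activation above the mean of controls blocked by dofetilide plus 5 SD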;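 note: thallium influx through hERG after potassium depolarization seen as dye fluorescence rise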
Cl transport mod = KCC2 cotransporter modulators, thallium flux, primary screen, cell-based, HEK293 KCC2, FluoZin-2 fluorescence, MLSMR; Solute carrier family 12 member 5 (Homo sapiens), Q9H2X9; 2.2% of 190,000 active; B-score of Tl+ flux slope (higher = more flux/activation; lower = inhibition) at 10 µM; KCC2 cells, thallium flux FluoZin-2 fluorescence;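 active = thallium flux slope and its plate-corrected score both differing from the plate sample mean at a set confidence after two filtering rounds, in either direction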;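 note: slope of fluorescence scaled to starting intensity during 10 to 20 s after thallium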
KCNK9 block = KCNK9 potassium channel inhibitors, primary screen, HEK293 cells, thallium flux; Potassium channel subfamily K member 9 (Homo sapiens), Q9NPC2; AID 488922, 2010; 1.2% of 310,000 active; FluxOR thallium flux fluorescence; hits give low values; B-score at 10 µM;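 active = ratio B-score over 3 SD below the library mean, with starting fluorescence within 5 SD of its mean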;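 note: negative B-score means less thallium flux so channel inhibition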
KCNQ1 pot = potentiators or activators of KCNQ1 channel, primary screen, cell-based, thallium flux, high-throughput. CHO-K1 KCNQ1, thallium flux FluxOR fluorescence; hits give high values. 0.35% of 310,000 active. Potassium voltage-gated channel subfamily KQT member 1 (Homo sapiens), P51787. AID 2648, 2010. B-score at 10 µM;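 active = fluorescence ratio B-score, a plate-corrected score, at least three library SD, with initial intensity B-score within 5 SD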
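Assay system: CHO-K1 cells stably expressing KCNQ1. Medium: assay buffer for compound exposure, DMSO matched across wells. Timing: 37 °C overnight plating, 90-min dark dye load, 20-min compound pretreatment. Signal: kinetic FluxOR fluorescence, 10 s baseline plus 110 s post-stimulus.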
KCNK3 inh conf = retest of human KCNK3 channel inhibitors, confirmation, CHO cells, FluxOR thallium flux, triplicate; FluxOR fluorescence; 0% buffer, 100% carvedilol maximal block; AID 651638, 2012; ratio percent of control, % at 10 µM; 99% of 2,400 active; shares compounds with KCNK3 inh;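 active = ratio percent of control, averaged over triplicates, above buffer control mean plus 5 SD, cut at about 64% in these data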;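 note: ratio is the fluorescence rise from min to max over baseline after thallium stimulus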
KCNK3 uninduced = thallium flux inhibition in non-induced cells, primary screen, counter-screen for KCNK3 inhibitor project, cell-based, non-induced KCNK3 line, FluxOR thallium, triplicate; shares compounds with KCNK3 inh; non-induced KCNK3 parental cells; hits give low values; thallium flux ratio (lower = more inhibition) at 10 µM; 40% of 2,400 active; AID 651747, 2012;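 active = thallium flux ratio, averaged over three wells, more than 5 SD below the buffer control mean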;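 note: host cells are CHO cells without KCNK3 induction; ratio is peak minus trough fluorescence over baseline then normalized to buffer controls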
* hit, by the source's call; i = inactive; · = not tested or not shown.

SMILES	KCNK3 inh	KCNQ1 block	hERG protect	Cl transport mod	KCNK9 block	KCNQ1 pot	KCNK3 inh conf	KCNK3 uninduced
COc1ccc(F)cc1CN1CCN(C(=O)c2ccc(S(=O)(=O)N3CCCCCC3)cc2)CC1	i	·	·	·	·	·	·	·
Clc1cc2cccnc2c2ncccc12	i	·	·	·	·	·	·	·
COc1cccc(C(=O)Nc2ccc(-c3nnc(-c4ccco4)o3)cc2)c1	i	i	-5.7	-0.239	i	i	·	·
O=C(Nc1cc2c3c(c1)CC(=O)N3CCC2)C1CCCCC1	i	i	-6.2	·	i	i	·	·
COc1ccc(C(=O)Nc2nc(CC(=O)NCCc3ccccc3OC)cs2)cc1	i	i	-13.3	·	i	i	·	·
COc1ccc(NC2c3ccccc3C(=O)N2c2ccccn2)cc1Cl (centres undefined)	-10.7*	i	-8.4	0.311	-7.49*	i	112.0*	i
COc1cccc2cc(CC(=O)c3cc(C)ccc3C)c(=O)oc12	-9.62*	i	-7.8	·	i	i	82.0*	i
CCN(C(=O)CSc1nc2ccccc2c(=O)n1-c1cccc(C)c1)C1CCS(=O)(=O)C1 (centres undefined)	-11*	i	-14.9	-1.28	i	i	100.0*	i
COc1ccccc1-c1cc(C(=O)N/N=C/c2cccs2)c2ccccc2n1	-9.43*	i	-6.5	-0.397	i	i	109.3*	i
COc1ccc(C(=O)NC(CC(=O)O)c2cc([N+](=O)[O-])ccc2Cl)cc1 (centres undefined)	i	i	-4.5	0.531	i	i	·	·
CC(C)(CC(=O)c1ccccc1)CC(=O)c1ccccc1	i	·	·	·	·	·	·	·
COc1ccc(NC(=S)NCc2ccco2)cc1	i	i	-0.1	1.13	i	i	·	·
O=C(NCc1ccccc1)C1CCN(c2nc(-c3ccccc3)nc3c2CCC3)CC1	-8.88*	i	-9.8	·	i	i	121.0*	0.147*
CCCCNC(=S)N1CCN(C(c2ccccc2)c2ccccc2)CC1	-10.5*	i	-28.5	0.399	-6.85*	i	93.0*	0.113*
O=C(Nc1ccc2c(c1)Cc1ccccc1-2)c1ccc(Br)o1	-10.1*	i	-6.9	-1.11	i	i	86.0*	i
Cc1ccc(C(C[N+](=O)[O-])c2c(N)n(C)c(=O)n(C)c2=O)cc1 (centres undefined)	i	i	-5.8	1.04	i	i	·	·
COc1cc(CN(C)Cc2cc(=O)oc3cc(C)c(Cl)cc23)ccc1OC(F)F	-10.3*	i	-7.5	·	i	i	105.7*	i
COc1ccc(OC)c(NC(=O)Nc2ccc(Cl)cc2)c1	i	i	-14.2	-0.0266	i	i	·	·
CCOC(=O)N1CCN(C(=O)c2cc(-c3ccc(OCC)cc3)nc3ccccc23)CC1	i	i	-19.4	-0.101	i	i	·	·
CCOC(=O)c1c(CSC(=N)N)n(-c2ccccc2)c2cc(Br)c(OC(C)=O)cc12	-10.4*	i	-31.6	-0.00336	i	i	129.3*	0.138*
CCOCCCNC(=O)/C(C#N)=C/c1ccc(-c2ccc(S(=O)(=O)N3CCOCC3)cc2)o1	i	i	-8.7	-0.0653	i	i	·	·
S=c1cn[nH]c2ccccc12	i	·	·	·	·	·	·	·
